Bioassay records as filed in PubChem.
The sample as a whole holds a higher share of hits than the screen did.
GASC1 inh = blocks human GASC-1 (KDM4C) demethylase activity | Q9H3R0 | GST-KDM4C 2-372, H3K9me3 peptide, LANCE TR-FRET | inhibition, % at 12.5 µM | 96,000 compounds, 0.15% hits;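 active = mean replicate inhibition above about 25%, with at least 55% of replicates also reaching it, limit read from the data, passing the limit was not always enough; inconclusive = only one of those two conditions met; inactive = neither condition met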
Target sequence (Q9H3R0 2-372 limits assumed): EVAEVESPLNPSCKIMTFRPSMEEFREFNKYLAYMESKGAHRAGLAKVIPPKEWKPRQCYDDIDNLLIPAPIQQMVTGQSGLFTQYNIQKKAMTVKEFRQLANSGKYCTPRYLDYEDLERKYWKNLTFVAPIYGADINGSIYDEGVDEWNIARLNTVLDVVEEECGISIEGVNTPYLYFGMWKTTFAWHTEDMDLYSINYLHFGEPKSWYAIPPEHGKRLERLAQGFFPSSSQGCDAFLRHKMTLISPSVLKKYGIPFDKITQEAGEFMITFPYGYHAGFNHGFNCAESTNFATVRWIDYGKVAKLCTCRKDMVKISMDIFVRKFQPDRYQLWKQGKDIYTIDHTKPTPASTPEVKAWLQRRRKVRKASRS
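Test system – GST-tagged GASC-1 (JMJD2C) catalytic fragment, aa 2-372 · Medium – HEPES buffer, pH 7.5, plus ascorbate · Reagent – H3K9me3 peptide with Fe(II)/2OG · Compound – one test concentration per compound · Timing – 30 min reaction, 60 min detection, RT · Technique – TR-FRET with Eu antibody and ULight streptavidin, EDTA stop · Read-out basis – inhibition from TR-FRET ratio decrease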
IDH1 R132H inh = inhibitors of human IDH1 R132H; inhibition, % at 10 µM; IDH1 R132H reductase, diaphorase/resazurin fluorescence, 60 min; 70,000 compounds, 0.18% hits; O75874; in the data active = inhibition above about 34%; inconclusive = no clear call, values can overlap the other calls; inactive = below about 11%;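 note: 0% = DMSO and 100% = no enzyme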
Target sequence (O75874 whole entry R132H): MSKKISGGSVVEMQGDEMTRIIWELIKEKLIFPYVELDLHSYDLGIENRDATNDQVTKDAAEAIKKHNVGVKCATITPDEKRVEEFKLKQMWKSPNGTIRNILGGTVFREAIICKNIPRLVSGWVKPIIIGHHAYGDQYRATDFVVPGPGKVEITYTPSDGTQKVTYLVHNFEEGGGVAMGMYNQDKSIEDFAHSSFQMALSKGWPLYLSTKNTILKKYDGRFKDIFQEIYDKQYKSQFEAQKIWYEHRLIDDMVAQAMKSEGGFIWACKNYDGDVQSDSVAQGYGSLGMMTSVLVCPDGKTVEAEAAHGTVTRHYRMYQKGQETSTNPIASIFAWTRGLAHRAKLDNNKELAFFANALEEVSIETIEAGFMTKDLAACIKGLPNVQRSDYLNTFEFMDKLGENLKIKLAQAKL
T cruzi growth-1 = inhibitors of T. cruzi proliferation | inhibition, % at 8.34 µM | 77,000 compounds, 5.9% hits | T. cruzi beta-gal in NIH3T3, GalScreen luminescence, 90 h;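 active = mean inhibition above about 93%, with at least 55% of replicates each passing it, limit read from the data, passing the limit was not always enough; inconclusive = only one of those two conditions holds; inactive = neither condition holds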
T cruzi growth-2 = Trypanosoma cruzi proliferation inhibition. shares compounds with T cruzi growth-1. T. cruzi beta-gal in NIH3T3, GalScreen luminescence, 90 h. inhibition, % at 8.35 µM. 5,600 compounds, 72% hits. AID 651739;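 active = mean replicate inhibition above about 95% and at least 55% of replicates individually reaching it, limit read from the data; inconclusive = only one of the two criteria is met; inactive = neither criterion is met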
T cruzi growth-3 = blocks T. cruzi growth in NIH3T3 host cells. 5,600 compounds, 21% hits. shares compounds with T cruzi growth-1. T. cruzi beta-gal in NIH3T3, GalScreen luminescence, 90 h. inhibition, % at 2.09 µM;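 active = mean inhibition above about 95%, with at least 55% of replicates also reaching it, limit read from the data; inconclusive = meets just one of the two conditions; inactive = meets neither condition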;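 note: plate controls were neutral control median for no effect and positive control median for full effect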
3T3 cytotox = NIH/3T3 (mouse) viability loss; NIH/3T3 viability, CellTiter-Glo ATP luminescence, 90 h; cytotoxicity (signal decrease), % at 8.35 µM; 5,600 compounds, 14% hits; shares compounds with T cruzi growth-1;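 active = mean signal decrease across replicates above about 35% based on untreated-well scatter, with enough replicates individually passing, limit read from the data; inconclusive = no rule stated though some were filed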;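 note: 0% = median of neutral control wells and 100% = median of positive control wells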
3T3 cytotox 2 = kills mouse NIH/3T3 fibroblasts; inhibition, % at 24.9 µM; NIH/3T3 viability, CellTiter-Glo ATP luminescence, 90 h; shares compounds with T cruzi growth-1; 5,600 compounds, 56% hits;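 active = mean loss of cell viability signal at or above a set limit, and enough replicates individually reaching it; inconclusive = meets only the mean limit or only the replicate share; inactive = meets neither condition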;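 note: 0% = median of neutral control wells and 100% = median of positive control wells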
Active calls of the source: *; ? = inconclusive; / = no result given.

SMILES | GASC1 inh | IDH1 R132H inh | T cruzi growth-1 | T cruzi growth-2 | T cruzi growth-3 | 3T3 cytotox | 3T3 cytotox 2
COCC(=O)N1CC[C@@H]2[C@@H](CO)N(C)c3ccc(-c4ccc(F)cc4)cc3[C@@H]21 | 1.0 | / | 86.3 | / | / | / | /
OC[C@@H]1[C@H](c2ccc(-c3ccccc3F)cc2)[C@@H]2CN(Cc3cccnc3)CCCCN12 | 0.6 | / | 89.2 | / | / | / | /
N#Cc1ccc(-c2ccc3c(c2)[C@@H]2[C@@H](CCN2C(=O)C2CC2)[C@@H](CO)N3)cc1 | 5.6 | / | 104.1* | 107.5* | 84.6 | -3.2 | 34.9*
COc1cccc(-c2cc(=O)c3cc(OC)ccc3o2)c1 | / | -0.1 | / | / | / | / | /
CO[C@@H]1CN(C)C(=O)c2ccc(NC(=O)Nc3cccc(F)c3)cc2OC[C@H](C)NC[C@H]1C | 0.3 | 0.2 | 102.1* | 5.9 | 10.5 | -1.3 | -15.8
C[C@@H]1CN([C@@H](C)CO)S(=O)(=O)c2ccc(-c3ccc(F)cc3)cc2O[C@H]1CN(C)C(=O)Nc1ccc(F)cc1 | -0.4 | 0.0 | ? | 93.1 | 6.7 | 23.9 | 55.7*
Cc1ccc(CC(CC(=O)O)C(=O)Nc2cc(C)ccc2C)cc1 (centres undefined) | / | 1.8 | / | / | / | / | /
COc1cccc(S(=O)(=O)N(C)C[C@H]2OCc3cn(nn3)CCCC(=O)N([C@H](C)CO)C[C@@H]2C)c1 | 0.8 | / | ? | 17.1 | 20.8 | 10.1 | -4.6
Cc1ccc(S(=O)(=O)N(C)C[C@H]2OCCCC[C@@H](C)Oc3ccc(NC(=O)Nc4ccc(F)cc4)cc3C(=O)N([C@@H](C)CO)C[C@@H]2C)cc1 | 0.5 | / | / | / | / | / | /
C[C@@H]1CN([C@H](C)CO)C(=O)c2cccc(NC(=O)C3CCOCC3)c2O[C@H]1CN(C)Cc1ccc(Oc2ccccc2)cc1 | -0.7 | 1.0 | ? | 101.9* | 51.8 | 26.9 | 3.9
C[C@H]1CN([C@@H](C)CO)C(=O)c2cc(N(C)C)ccc2O[C@@H]1CN(C)Cc1ccc(C(=O)Nc2ccccc2N)cc1 | 2.9 | / | 41.3 | / | / | / | /
C[C@H]1CN([C@@H](C)CO)S(=O)(=O)c2ccc(-c3ccc(F)cc3)cc2O[C@H]1CN(C)C(=O)Nc1ccc(F)cc1 | -1.3 | / | 120.3* | 100.9* | 80.9 | 62.1* | 76.3*
COC(=O)c1ccc(CSc2nnc(-c3cccc(Br)c3)o2)o1 | / | -0.1 | / | / | / | / | /
O=C(NCCc1ccccc1)[C@H]1[C@H](CO)[C@H]2Cn3c(cccc3=O)[C@@H]1N2C(=O)C1CCCC1 | -0.6 | / | 78.9 | / | / | / | /
OC[C@H]1[C@H](c2ccc(-c3ccccc3F)cc2)[C@@H]2CN(Cc3ccncc3)CCCCN12 | 2.4 | / | 105.7* | 101.2* | 74.2 | 30.0 | 102.7*
COc1ccc(OC)c(S(=O)(=O)N2CCC(C(=O)Nc3ccc(OC)c(Cl)c3)CC2)c1 | / | 0.0 | / | / | / | / | /
COc1ccc(CN(C)C[C@H]2OCCCC[C@@H](C)Oc3ccc(NS(=O)(=O)c4ccc(Cl)cc4)cc3C(=O)N([C@H](C)CO)C[C@H]2C)cc1 | 0.5 | / | 119.0* | 115.5* | 92.1 | 33.8 | 105.6*
C[C@H](CO)N1C[C@H](C)[C@H](CN(C)CC2CC2)OCCCC[C@H](C)Oc2ccc(NC(=O)Nc3ccc(F)cc3)cc2C1=O | 0.9 | / | 85.4 | / | / | / | /
C[C@H](CO)N1C[C@H](C)[C@H](CN(C)Cc2ccc(Oc3ccccc3)cc2)Oc2ccc(NC(=O)Nc3ccc4c(c3)OCO4)cc2C1=O | -2.2 | / | 110.3* | 102.3* | 6.9 | -6.9 | 32.0*
C[C@@H]1CN([C@@H](C)CO)S(=O)(=O)c2ccc(C#CC(C)(C)O)cc2O[C@H]1CN(C)C(=O)C1CC1 | -1.1 | / | 101.7* | -30.6 | -51.6 | 3.6 | 47.2*
C/C=C/c1ccc2c(c1)O[C@H](CN(C)C(=O)Nc1cccc(F)c1)[C@H](C)CN([C@H](C)CO)S2(=O)=O | 0.9 | 0.2 | 104.6* | 99.1* | 78.0 | 20.6 | 39.3*
C[C@@H]1CN([C@H](C)CO)C(=O)c2cc(NC(=O)Nc3ccc(F)cc3)ccc2O[C@@H](C)CCCCO[C@@H]1CN(C)C(=O)Cc1ccccc1 | -3.0 | 0.0 | 87.3 | / | / | / | /
C[C@@H]1CN([C@@H](C)CO)S(=O)(=O)c2ccc(/C=C/c3ccccc3)cc2O[C@H]1CN(C)C(=O)NC1CCCCC1 | -1.2 | / | / | / | / | / | /
COc1ccccc1-c1ccc2c(c1)O[C@@H](CN(C)C(=O)c1ccccc1)[C@H](C)CN([C@@H](C)CO)S2(=O)=O | -0.4 | 0.0 | 17.2 | / | / | / | /
C[C@@H]1CN([C@H](C)CO)C(=O)Cc2cc(NC(=O)CCCCCC(=O)Nc3ccccc3N)ccc2O[C@H]1CN(C)Cc1ccccc1 | 7.7 | 0.0 | 21.1 | / | / | / | /
SMILES | GASC1 inh | IDH1 R132H inh | T cruzi growth-1 | T cruzi growth-2 | T cruzi growth-3 | 3T3 cytotox | 3T3 cytotox 2
Cc1ccc(S(=O)(=O)Nc2ccc3c(c2)C(=O)N([C@H](C)CO)C[C@H](C)[C@H](CN(C)S(=O)(=O)c2ccc(C)cc2)OCCCC[C@H](C)O3)cc1 | 0.8 | -1.9 | ? | 104.9* | 106.5* | -10.8 | -11.1
Cc1ccccc1S(=O)(=O)N1CCCCN2[C@@H](CO)[C@H](c3ccc(-c4cncnc4)cc3)[C@@H]2C1 | -0.1 | / | 116.7* | 73.1 | 22.2 | 11.0 | ?
Cc1ccc(NC(=O)COc2ccc3ccccc3c2Br)c([N+](=O)[O-])c1 | / | -0.1 | / | / | / | / | /
OC[C@@H]1[C@@H](c2ccc(-c3ccc(F)cc3)cc2)[C@H]2CN(Cc3cccnc3)CCCCN12 | 0.2 | / | 112.9* | 53.2 | 19.6 | 28.3 | 102.3*
O=C(C[C@H]1CC[C@@H]2[C@H](COC[C@H](O)CN2S(=O)(=O)c2ccccc2)O1)Nc1ccc(-c2ccccc2)cc1 | -1.7 | / | 87.7 | / | / | / | /
COc1cccc(-c2ccc3c(c2)O[C@@H](CN(C)C(=O)c2ccccc2F)[C@H](C)CN([C@H](C)CO)S3(=O)=O)c1 | -2.1 | -1.8 | / | / | / | / | /
O=C(CSc1nc(O)cc(=O)[nH]1)Nc1ccc(Br)cc1 | / | 0.0 | / | / | / | / | /
C[C@H](CO)N1C[C@H](C)[C@H](CN(C)Cc2ccncc2)Oc2cc(C3=CCCCC3)ccc2S1(=O)=O | -0.3 | 1.7 | 116.0* | 98.1* | 83.7 | 57.8* | 82.7*
O=C(/C=C/C=C/c1ccc2c(c1)OCO2)N1CCCC1 | / | -0.5 | / | / | / | / | /
CCC(=O)N(C)C[C@@H]1Oc2cc(C#CCC3CCCC3)ccc2S(=O)(=O)N([C@@H](C)CO)C[C@@H]1C | 0.8 | -4.0 | 97.3* | ? | 87.7 | 19.0 | 104.3*
Cc1ccccc1-c1ccc([C@H]2[C@H](CO)N3CCCCN(C(=O)Nc4ccccc4)C[C@@H]23)cc1 | -1.2 | / | 94.3 | / | / | / | /
COc1ccc(NC(=O)CSc2ncnc3sc(-c4ccccc4)cc23)c([N+](=O)[O-])c1 | / | 0.6 | / | / | / | / | /
C[C@H]1CN([C@@H](C)CO)C(=O)c2cccc(NC(=O)c3ccc(-c4nccs4)cc3)c2O[C@H]1CN(C)Cc1ccc(Oc2ccccc2)cc1 | -1.3 | 1.8 | 0.7 | / | / | / | /
CCn1cc(C(C)NC(=S)Nc2cccc([N+](=O)[O-])c2)c(C)n1 (centres undefined) | / | 0.1 | / | / | / | / | /
CCC(=O)NC[C@H]1N[C@H](CO)[C@@H]1c1ccc(-c2ccccc2F)cc1 | -0.7 | / | / | / | / | / | /
CC1(CO)CCCC2(C)C3=C(CC(=O)C12)C(=O)OC3 (centres undefined) | / | 0.5 | / | / | / | / | /
